In one assay the test system is RAW264.7. Put plainly: Inhibition of LPS and IFNgamma-induced nitric oxide production in mouse RAW264.7 cells incubated for 16 hrs by Griess assay. It is filed as functional, cell-based. In a few lines:
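RAW 264.7 macrophages stimulated with LPS plus IFN-γ to induce iNOS. Compounds dissolved in DMSO and diluted in PBS. Nitrite in supernatants measured by Griess assay against a sodium nitrite standard curve after 16 h. Activity expressed relative to LPS/IFN-γ/0.1% DMSO control; L-NMMA as positive control. Eight concentrations, at least three independent experiments, each in duplicate.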
For orientation: Griess reagent forms a coloured azo dye with nitrite.

Assay [1] has as its target T1, Peroxisome proliferator-activated receptor gamma (Homo sapiens) (UniProt P37231).
T1 sequence (whole entry): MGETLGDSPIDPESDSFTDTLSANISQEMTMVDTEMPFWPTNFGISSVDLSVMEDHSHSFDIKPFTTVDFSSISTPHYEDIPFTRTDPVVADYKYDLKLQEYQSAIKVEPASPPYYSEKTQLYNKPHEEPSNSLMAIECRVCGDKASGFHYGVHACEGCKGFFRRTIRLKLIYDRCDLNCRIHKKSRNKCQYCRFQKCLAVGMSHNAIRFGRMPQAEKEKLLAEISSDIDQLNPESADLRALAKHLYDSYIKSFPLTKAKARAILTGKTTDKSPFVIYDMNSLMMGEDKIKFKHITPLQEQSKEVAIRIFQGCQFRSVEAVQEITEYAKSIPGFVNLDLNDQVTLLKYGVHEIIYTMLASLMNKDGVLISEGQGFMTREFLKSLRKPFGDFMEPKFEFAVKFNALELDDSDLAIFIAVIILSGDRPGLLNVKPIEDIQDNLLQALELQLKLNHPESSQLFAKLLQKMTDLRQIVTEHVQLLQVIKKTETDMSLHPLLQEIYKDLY
Put plainly: Agonist activity at human PPARgamma expressed in HEK293 cells assessed as induction of receptor activation at 10 uM incubated for 18 hrs by luciferase reporter gene assay relative to untreated control. Type of assay: cell-based. In a few lines: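 HEK-293 cells in DMEM with 10% FBS, transfected by calcium phosphate with human PPARγ1 plasmid, tk-PPREx3-luc reporter and pEGFP-N1. After 6 h, replated in phenol-red-free DMEM with charcoal-stripped FBS. Treated 18 h; DMSO ≤0.1% as solvent control. Firefly luciferase luminescence normalized to EGFP fluorescence per well.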
(In general: In a reporter assay the amount or activity of a reporter protein is the signal.)

Molecules are shown by their SMILES. Calls of active or inactive are those of the source. The calls are words filed in the database; no cut-off is given here.

Regarding `C=C[C@@H](O)C#Cc1c2c(cc3cc(OC)c(O)cc13)CO[C@H]2/C=C\CCCCCCC`, the inhibition entry with RAW264.7 was “inactive”. The result in assay [1] was inactive. With `C=C[C@H](C#CC#C[C@@H](O)/C=C\CCCCCCC)O[C@]1(C)CC[C@@H](C(C)C)[C@@H](O)[C@@H]2[C@@](C)(O)CC[C@]21O`, the inhibition entry in the assay with RAW264.7 is “inactive”. Moreover, in assay [1], the result was inactive. Turning to `C=C[C@H](C#CC#C[C@@H](O)/C=C\CCCCCCC)O[C@]1(C)CCC[C@]2(C)CC[C@@H](C(C)(C)O)C[C@H]21`, in the assay with RAW264.7, the inhibition entry was “inactive”. For `C=C[C@@H](O)C#CC#C[C@H](/C=C\CCCCCCC)O[C@]1(C)CC[C@@H](O)[C@]2(C)CC[C@@H](C(C)C)[C@@H](O)[C@H]21`, the inhibition entry in the assay with RAW264.7 is “inactive”. The outcome in assay [1] was inactive.

As for `C=C[C@@H](O)C#CC#C[C@H](/C=C\CCCCCCC)O[C@]1(C)CC[C@@H](C(C)C)[C@@H](O)[C@@H]2[C@@](C)(O)CC[C@]21O`, the inhibition entry in the assay with RAW264.7 was “inactive”. Besides, the result in assay [1] was inactive. Take `C=C[C@H](C#CC#C[C@@H](O)/C=C\CCCCCCC)O[C@]1(C)CC[C@@H](O)[C@]2(C)CC[C@H](C(C)C)[C@H](O)[C@H]21`: the inhibition result in the assay with RAW264.7 was “inactive”. In addition, the outcome in assay [1] was inactive.

As to `C=C[C@H]1OCc2cc3cc(OC)c(O)cc3c(C#C[C@@H](O)/C=C\CCCCCCC)c21`, the inhibition entry in the assay on RAW264.7 is “inactive”. `C=C[C@@H](O)C#CC#C[C@H](/C=C\CCCCCCC)O[C@]1(C)CC[C@@H](O)[C@]2(C)CC[C@H](C(C)C)[C@H](O)[C@H]21`: the inhibition entry in the assay with RAW264.7 is “inactive”. In addition, the result in assay [1] was inactive. Regarding `C=C[C@H](C#CC#C[C@@H](O)/C=C\CCCCCCC)O[C@]1(C)CC[C@@H](O)[C@]2(C)CC[C@@H](C(C)C)[C@@H](O)[C@H]21`, the inhibition entry in the assay on RAW264.7 is “inactive”. The same measure, in the same setting: with `C=C[C@@H](O)C#CC#C[C@H](/C=C\CCCCCCC)O[C@]1(C)CCC[C@]2(C)CC[C@@H](C(C)(C)O)C[C@H]21` the entry was “inactive”.

(Values after ChEMBL document CHEMBL3351676, “Polyyne hybrid compounds from Notopterygium incisum with peroxisome proliferator-activated receptor gamma agonistic effects” (J Nat Prod, 2014).)
